Measured values reported in ChEMBL document CHEMBL1681732, “Synthesis and SAR of sulfoxide substituted carboxyquinolines as NK3 receptor antagonists” (Bioorg Med Chem Lett, 2011).
≈ marks a conversion by molar mass, not a printed value.

Experiments:
[1] = Equilibrium solubility of the compound; assay type: physicochemical
Neuromedin-K receptor = biological target: T1, Neuromedin-K receptor (Homo sapiens, UniProt P29371); test: Antagonist activity at human NK3 receptor expressed in CHO cells assessed as inhibition of senktide-induced calcium flux by FLIPR assay; assay type: functional, cell-based
T1 sequence (P29371 whole entry): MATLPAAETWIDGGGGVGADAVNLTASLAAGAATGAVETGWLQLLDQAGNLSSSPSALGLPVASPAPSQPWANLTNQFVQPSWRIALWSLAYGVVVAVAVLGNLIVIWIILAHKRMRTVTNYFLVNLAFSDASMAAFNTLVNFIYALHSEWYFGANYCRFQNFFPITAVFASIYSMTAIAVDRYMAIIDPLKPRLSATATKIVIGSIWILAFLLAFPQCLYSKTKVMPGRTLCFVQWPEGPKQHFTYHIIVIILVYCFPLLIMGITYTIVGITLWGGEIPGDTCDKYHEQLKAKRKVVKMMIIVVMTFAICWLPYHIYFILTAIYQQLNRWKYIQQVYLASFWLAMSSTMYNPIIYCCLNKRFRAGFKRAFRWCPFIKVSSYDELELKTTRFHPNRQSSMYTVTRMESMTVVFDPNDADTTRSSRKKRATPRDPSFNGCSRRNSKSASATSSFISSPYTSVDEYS
Method in brief: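 FLIPR functional assay in CHO cells stably expressing human recombinant NK3 receptor. EC50 given as mean ± SEM (n ≥ 2), or as a single value where n = 1. Tested as 1:1 diastereomer mixtures unless marked as a single isomer.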

MDR1 [2] = test: (§1) Efflux ratio of permeability in MDCK cells expressing human MDR1; assay type: ADME, cell-based, Canis lupus familiaris; conditions: dog, MDCK-MDR1
Method in brief: (§2)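 Permeability measured in MDCK cells expressing human MDR1. Papp is expressed in 10^-6 cm/s and reported together with the efflux ratio.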

MDR1 [3] = test: (§3) Apparent permeability across MDCK cells expressing human MDR1; assay type: ADME, cell-based, Canis lupus familiaris; conditions: dog, MDCK-MDR1; method in brief: as §2
[4] = biological target: Voltage-gated inwardly rectifying potassium channel KCNH2 (Homo sapiens, UniProt Q12809); test: Inhibition of human ERG
Chain of Voltage-gated inwardly rectifying potassium channel KCNH2 (Q12809 whole entry): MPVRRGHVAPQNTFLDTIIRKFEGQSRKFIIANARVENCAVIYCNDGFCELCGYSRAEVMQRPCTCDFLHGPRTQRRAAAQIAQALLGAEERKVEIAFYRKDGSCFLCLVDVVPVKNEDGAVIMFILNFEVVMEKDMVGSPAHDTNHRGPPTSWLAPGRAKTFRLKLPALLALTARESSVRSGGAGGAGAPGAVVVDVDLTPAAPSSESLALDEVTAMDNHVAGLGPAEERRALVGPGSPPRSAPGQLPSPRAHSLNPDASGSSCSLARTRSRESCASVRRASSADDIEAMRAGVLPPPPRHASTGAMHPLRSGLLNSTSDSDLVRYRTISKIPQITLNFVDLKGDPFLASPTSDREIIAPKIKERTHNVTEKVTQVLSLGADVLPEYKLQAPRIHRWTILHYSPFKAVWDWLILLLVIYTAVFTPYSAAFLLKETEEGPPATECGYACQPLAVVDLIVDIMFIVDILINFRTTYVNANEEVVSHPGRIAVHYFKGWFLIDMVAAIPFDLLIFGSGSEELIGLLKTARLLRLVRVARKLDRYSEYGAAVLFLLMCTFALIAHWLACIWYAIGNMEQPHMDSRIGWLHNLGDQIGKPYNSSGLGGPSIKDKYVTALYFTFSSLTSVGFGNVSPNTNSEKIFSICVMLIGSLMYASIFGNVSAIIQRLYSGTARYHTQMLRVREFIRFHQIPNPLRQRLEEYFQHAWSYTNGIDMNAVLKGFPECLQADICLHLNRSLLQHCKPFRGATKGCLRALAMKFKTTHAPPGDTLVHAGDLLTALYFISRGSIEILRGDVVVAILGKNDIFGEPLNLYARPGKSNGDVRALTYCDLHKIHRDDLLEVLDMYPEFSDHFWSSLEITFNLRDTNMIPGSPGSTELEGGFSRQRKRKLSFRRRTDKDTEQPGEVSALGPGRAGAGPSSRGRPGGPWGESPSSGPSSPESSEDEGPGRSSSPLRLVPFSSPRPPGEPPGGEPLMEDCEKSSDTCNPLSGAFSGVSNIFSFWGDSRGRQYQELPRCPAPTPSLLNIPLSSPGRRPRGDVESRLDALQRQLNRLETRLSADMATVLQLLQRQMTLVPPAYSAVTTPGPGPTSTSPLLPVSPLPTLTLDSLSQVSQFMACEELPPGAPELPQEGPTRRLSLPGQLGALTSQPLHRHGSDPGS

[5] = Lipophilicity, log D of the compound; assay type: physicochemical; conditions: octanol/water
[6] = Intrinsic clearance in human liver microsomes assessed per mg of protein; assay type: ADME, Microsome
Gerbillinae = test: Reversal of senktide-induced locomotor activity in ip dosed gerbil; assay type: functional
MDCK [7] = test: as §1; assay type: ADME, cell-based, Canis lupus familiaris; conditions: dog, mdck; method in brief: as §2
MDCK [8] = test: as §3; assay type: ADME, cell-based, Canis lupus familiaris; conditions: dog, mdck; method in brief: as §2

| SMILES | solubility thermodynamic [1] | EC50 (Neuromedin-K receptor) | also measured |
| --- | --- | --- | --- |
| CC[C@H](NC(=O)c1c(SC)c(-c2ccccc2)nc2ccccc12)c1ccccc1 (mixture of isomers) | < 1 µM | 36 nM | – |
| CC[C@H](NC(=O)c1c([S+]([O-])CC(=O)N(C)C)c(-c2ccccc2)nc2ccccc12)c1ccccc1 (mixture of isomers) | 52 µM | 12 nM | – |
| CC[C@H](NC(=O)c1c([S+](C)[O-])c(-c2ccccc2)nc2cc(C)ccc12)c1ccccc1 (mixture of isomers) | 160 µM | 3.6 nM | – |
| C[S+]([O-])c1c(-c2ccccc2)nc2ccccc2c1C(=O)NC1(c2ccccc2)CCC1 (racemic) | 4.5 µM (≈ 1.98 µg/mL) | 38 nM | – |
| CC[C@H](NC(=O)c1c([S+](C)[O-])c(-c2ccccc2)nc2ccccc12)c1ccccn1 (mixture of isomers; 35b) | – | > 5200 nM | solubility [1]: 460 µM |
| CC[C@H](NC(=O)c1c([S+](C)[O-])c(-c2cc[nH]n2)nc2ccccc12)c1ccccc1 (mixture of isomers) | 420 µM | 2500 nM | – |
| C[S+]([O-])c1c(-c2ccccc2)nc2ccccc2c1C(=O)N[C@H](c1ccncc1)C1CC1 (stereo in doubt; 33b) | – | > 9300 nM | solubility [1]: 370 µM (≈ 163 µg/mL) |
| CCOc1ccc2c(C(=O)N[C@@H](CC)c3ccccc3)c([S+](C)[O-])c(-c3ccccc3)nc2c1 (mixture of isomers) | 69 µM | 38 nM | – |
| CC[C@H](NC(=O)c1c(CS(C)(=O)=O)c(-c2ccccc2)nc2ccccc12)c1ccccc1 (mixture of isomers) | 4 µM | 2.5 nM | efflux ratio (MDR1 [2]): 3.1; Papp (MDR1 [3]): 11 ×10⁻⁶ cm/s |
| CC[C@H](NC(=O)c1c([S+](C)[O-])c(-c2ccccc2)nc2c(F)cccc12)c1ccccc1 (mixture of isomers) | 160 µM | 8.2 nM | – |
| C[S+]([O-])c1c(-c2ccccc2)nc2ccccc2c1C(=O)N[C@H](c1ccccc1)C1CC1 (mixture of isomers) | 180 µM | 15 nM | – |
| CC[C@H](NC(=O)c1c([S+](C)[O-])c(-c2ccccc2)nc2cc(Br)ccc12)c1ccccc1 (mixture of isomers) | 15 µM | 5.1 nM | – |
| CC[C@H](NC(=O)c1c([S+](C)[O-])c(-c2cccnc2)nc2ccccc12)c1ccccc1 (single isomer, unassigned) | 470 µM (≈ 202 µg/mL) | 690 nM | – |
| CC[C@H](NC(=O)c1c([S+](C)[O-])c(-c2ccccc2)nc2cc(Cl)ccc12)c1ccccc1 (mixture of isomers) | 34 µM | 7.7 nM | – |
| CC[C@H](NC(=O)c1c([S+](C)[O-])c(-c2ccccc2)nc2c(C)cccc12)c1ccccc1 (mixture of isomers) | 16 µM | 1900 nM | – |
| CC[C@H](NC(=O)c1c([S+](C)[O-])c(-c2ccccc2F)nc2ccccc12)c1ccccc1 (mixture of isomers) | 53 µM | 81 nM | – |
| CC[C@H](NC(=O)c1c(C[S@@+](C)[O-])c(-c2ccccc2)nc2ccccc12)c1ccccc1 | 8 µM (≈ 3.54 µg/mL) | 1.8 nM | efflux ratio (MDR1 [2]): 2.6; Papp (MDR1 [3]): 10 ×10⁻⁶ cm/s; INH [4]: > 33 µM; logD [5]: 3.5; microsomal CLint [6]: 5.2 µL/min/mg; ED50 (Gerbillinae): 22 µmol/kg |
| CC[C@H](NC(=O)c1c([S+](C)[O-])c(-c2ccccc2)nc2cc(F)ccc12)c1ccccc1 (mixture of isomers) | 58 µM | 13 nM | – |
| CC[C@H](NC(=O)c1c([S+](C)[O-])c(-c2ccccc2)nc2ccccc12)c1ccccc1 (mixture of isomers) | – | 4.9 nM | efflux ratio (MDR1 [2]): 2.7; solubility [1]: 230 µM; Papp (MDR1 [3]): 9.4 ×10⁻⁶ cm/s |

| SMILES | solubility thermodynamic [1] | EC50 (Neuromedin-K receptor) | also measured |
| --- | --- | --- | --- |
| CC[C@H](NC(=O)c1c([S+](C)[O-])c(-c2ccccc2)nc2ccccc12)c1ccccc1 (stereo in doubt; 2b) | – | 240 nM | Ratio (MDCK [7]): 2; solubility [1]: 44 µM (≈ 18.9 µg/mL); Papp (MDCK [8]): 17 ×10⁻⁶ cm/s |
| CC[C@H](NC(=O)c1c([S+](C)[O-])c(-c2ccc(F)cc2)nc2ccccc12)c1ccccc1 (mixture of isomers) | 88 µM | 48 nM | – |
| CC[C@H](NC(=O)c1c([S+](C)[O-])c(-c2ccccc2)nc2cc(CN(C)C)ccc12)c1ccccc1 (mixture of isomers) | 460 µM | 88 nM | – |
| CC[C@H](NC(=O)c1c([S+](C)[O-])c(-c2ccccc2)nc2ccccc12)c1cccnc1 (mixture of isomers) | 350 µM | 74 nM | – |
| CC[C@H](NC(=O)c1c([S+](C)[O-])c(-c2cncs2)nc2ccccc12)c1ccccc1 (mixture of isomers) | 390 µM | 220 nM | – |
| CC[C@H](NC(=O)c1c([S+]([O-])C(C)C)c(-c2ccccc2)nc2ccccc12)c1ccccc1 (mixture of isomers) | 83 µM | 16 nM | – |
| CC[C@H](NC(=O)c1c([S+](C)[O-])c(-c2cccs2)nc2ccccc12)c1ccccc1 (mixture of isomers) | 47 µM | 1.7 nM | microsomal CLint [6]: 220 µL/min/mg |
| CC[C@H](NC(=O)c1c([S+](C)[O-])c(-c2cccc(F)c2)nc2ccccc12)c1ccccc1 (mixture of isomers) | 100 µM | 18 nM | – |
| CC[C@H](NC(=O)c1c([S+]([O-])CC)c(-c2ccccc2)nc2ccccc12)c1ccccc1 (mixture of isomers) | 170 µM | 6.9 nM | – |
| CC[C@H](NC(=O)c1c(CSC)c(-c2ccccc2)nc2ccccc12)c1ccccc1 (mixture of isomers) | 2 µM | 35 nM | efflux ratio (MDR1 [2]): 1.1; Papp (MDR1 [3]): 5.9 ×10⁻⁶ cm/s |
| CC[C@H](NC(=O)c1c([S+](C)[O-])c(-c2cscn2)nc2ccccc12)c1ccccc1 (mixture of isomers) | 41 µM | 110 nM | – |
| C[S+]([O-])c1c(-c2ccccc2)nc2ccccc2c1C(=O)N[C@H](c1ccncc1)C1CC1 (mixture of isomers) | – | > 10000 nM | solubility [1]: 99 µM |
| CC[C@H](NC(=O)c1c([S+](C)[O-])c(-c2ccccc2)nc2ccccc12)c1ccccn1 (mixture of isomers; 35a) | 420 µM | 77 nM | – |
| CC[C@H](NC(=O)c1c([S+](C)[O-])c(-c2ccsc2)nc2ccccc12)c1ccccc1 (mixture of isomers) | – | 1.8 nM | microsomal CLint [6]: 190 µL/min/mg |
| CC[C@H](NC(=O)c1c(S(C)(=O)=O)c(-c2ccccc2)nc2ccccc12)c1ccccc1 (mixture of isomers) | 36 µM | 14 nM | efflux ratio (MDR1 [2]): 2.6; Papp (MDR1 [3]): 11 ×10⁻⁶ cm/s |
| CC[C@H](NC(=O)c1c([S+](C)[O-])c(-c2ccccc2)nc2cc(N(C)C)ccc12)c1ccccc1 (mixture of isomers) | 44 µM | 212 nM | – |
| CC[C@H](NC(=O)c1c([S+](C)[O-])c(-c2ccccn2)nc2ccccc12)c1ccccc1 (mixture of isomers) | 360 µM | 1120 nM | – |
| CC[C@H](NC(=O)c1c(CC[S+](C)[O-])c(-c2ccccc2)nc2ccccc12)c1ccccc1 (mixture of isomers) | 360 µM | 3.3 nM | efflux ratio (MDR1 [2]): 21; Papp (MDR1 [3]): 1 ×10⁻⁶ cm/s |
| C[S+]([O-])c1c(-c2ccccc2)nc2ccccc2c1C(=O)NC1(c2ccccc2)CC1 (racemic) | 1.3 µM (≈ 0.555 µg/mL) | 16 nM | – |
